The source of these data is ChEMBL document CHEMBL1149450, “Synthesis and cytotoxic evaluation of new derivatives of the marine alkaloid variolin B” (2006).

Common to all, as to assay type: functional
The test system of one assay is SK-OV-3. The assay can be described thus: Inhibition of growth against SKOV3 cells after 72 hrs exposure. Particulars: Homo sapiens, SK-OV-3, 72 h. In outline: (§1)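 Human tumour cells seeded at 5 × 10^3 per well in RPMI and allowed to attach for 18 h in drug-free medium. Compounds added in DMSO:H2O (3:7) for 72 h of continuous exposure. Cells fixed with cold TCA (60 min, 4 °C), stained with 0.4% SRB in 1% acetic acid (10 min, RT), and bound dye solubilised in Tris. OD read at 490 nm. GI50 calculated from 100 × [(T − T0)/(C − T0)] = 50, using control, test and time-zero ODs.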

The next assay has as its system LNCaP. In words: Inhibition of growth against LnCAP cells after 72 hrs exposure. Particulars: Homo sapiens. In outline:
as §1

Another assay deals with SK-BR-3. The assay can be described thus: Inhibition of growth against SKBR3 cells after 72 hrs exposure. Particulars: Homo sapiens, SK-BR-3, 72 h. An outline of the steps: as §1
The test system of the next assay is A549. In words: Inhibition of growth against A549 cells after 72 hrs exposure. Particulars: Homo sapiens, A549, 72 h. In outline:
as §1

For assay [1], the system named is IGROV-1. In words: Inhibition of growth against IGROV cells after 72 hrs exposure. Particulars: Homo sapiens, IGROV-1, 72 h. In outline: as §1
Another assay deals with PANC-1. In words: Inhibition of growth against PANC1 cells after 72 hrs exposure. Particulars: Homo sapiens, PANC-1, 72 h. An outline of the steps: as §1
The subject of a further assay is HT-29. The assay can be described thus: Inhibition of growth against HT29 cells after 72 hrs exposure. Particulars: Homo sapiens, HT-29, 72 h. In outline:
as §1

Assay [2] relates to IGROV-1. The assay can be described thus: Inhibition of growth against IGROV-ET cells after 72 hrs exposure. Particulars: Homo sapiens, IGROV-1, 72 h. An outline of the steps: as §1
A further assay has as its system K562. In words: Inhibition of growth against K562 cells after 72 hrs exposure. Particulars: Homo sapiens, K562, 72 h. In outline:
as §1

The next assay concerns SK-MEL-28. In words: Inhibition of growth against MEL28 cells after 72 hrs exposure. Particulars: Homo sapiens, SK-MEL-28, 72 h. An outline of the steps: as §1
For assay [3], the system named is LoVo. In words: Inhibition of growth against LoVo-Dox cells after 72 hrs exposure. Particulars: Homo sapiens. An outline of the steps:
as §1

A further assay relates to DU-145. The assay can be described thus: Inhibition of growth against DU145 cells after 72 hrs exposure. Particulars: Homo sapiens, DU-145, 72 h. In outline:
as §1

Another assay concerns HMEC. In words: Inhibition of growth against HMEC1 cells after 72 hrs exposure. Particulars: Homo sapiens. An outline of the steps:
as §1

The test system of assay [4] is LoVo. The assay can be described thus: Inhibition of growth against LoVo cells after 72 hrs exposure. Particulars: Homo sapiens. An outline of the steps:
as §1

For assay [5], the system named is HeLa. The assay can be described thus: Inhibition of growth against HeLa cells after 72 hrs exposure. Particulars: Homo sapiens. In outline: as §1
Assay [6] concerns HeLa. The assay can be described thus: Inhibition of growth against HeLa-Apl cells after 72 hrs exposure. Particulars: Homo sapiens. In outline: as §1

Take `Nc1nccc(-c2c3c(O)ccnc3n3c(N)nccc23)n1` [VARIOLIN B]: the GI50 in the assay with SK-OV-3 is 1.21 µM; in the assay on LNCaP, 0.05 µM; with SK-BR-3, 0.85 µM; in the assay with A549, 0.98 µM; in the assay on IGROV-1 [1], 1.14 µM; with PANC-1 it was 1.68 µM. In addition, the GI50 in the assay on HT-29 was 2.85 µM; in the assay with IGROV-1 [2], 1.28 µM; with K562, 1.55 µM; in the assay on SK-MEL-28, 1.2 µM; in the assay on LoVo [3] it was 1.02 µM; in the assay with DU-145, 0.89 µM. Also, the GI50 is 0.27 µM in the assay on HMEC and 0.8 µM in the assay with LoVo [4].

As to `CN(C)Cc1cnc2c(c1O)c(-c1ccnc(N)n1)c1cc(-c3ccnc(N)n3)nc(NCc3ccccc3)n12`, the GI50 in the assay with LNCaP amounted to 9.13 µM; in the assay on SK-BR-3, 2.79 µM; with HeLa [5] it was 4.52 µM; in the assay on A549, 18.7 µM; in the assay on IGROV-1 [1], 4.03 µM; with PANC-1, 17.7 µM. The GI50 with HT-29 was 18.7 µM; in the assay on IGROV-1 [2], 3.56 µM; in the assay on K562 it was 4.78 µM; in the assay with SK-MEL-28, 4.12 µM; with LoVo [3] it was 3.05 µM; in the assay on HeLa [6], 3.88 µM. Moreover, the GI50 was determined as 4.74 µM in the assay on DU-145 and 13.6 µM in the assay on LoVo [4].

As to `Nc1nccc(-c2cc3cc4c(O)ccnc4n3c(NCc3ccccc3)n2)n1`, the GI50 in the assay with SK-OV-3 was found to be 19 µM; in the assay with LNCaP, 12.9 µM; with SK-BR-3, 13.1 µM; in the assay with A549, 14.1 µM; in the assay with IGROV-1 [1], 4.46 µM; in the assay with PANC-1, 26.1 µM. For the same molecule, the GI50 with HT-29 amounted to 25.1 µM; in the assay with IGROV-1 [2] it was 12.9 µM; in the assay on K562 it was 26.1 µM; with SK-MEL-28, 24.4 µM; in the assay with LoVo [3], 6.76 µM; with DU-145, 26.1 µM. Also, the results for the GI50 with HMEC and in the assay on LoVo [4] were 6.31 µM and 8.74 µM, respectively.

For the molecule `COc1ccnc2c1c(-c1ccnc(N)n1)c1cc(-c3ccnc(N)n3)nc(NCc3ccccc3)n12`, the GI50 with LNCaP was found to be 18.6 µM; in the assay on SK-BR-3, 8.24 µM; with HeLa [5], 3.03 µM; with A549, 21 µM; with IGROV-1 [1], 21 µM; in the assay with PANC-1, 19.9 µM. Moreover, the GI50 in the assay with HT-29 is 21 µM; with IGROV-1 [2] it was 21 µM; in the assay with K562, 21 µM; in the assay with SK-MEL-28, 21 µM; in the assay on LoVo [3] it was 21 µM; with HeLa [6] it was 3.68 µM. For the same molecule, the GI50 in the assay on DU-145 and in the assay on LoVo [4] was 21 µM in each case.

Take `Nc1nccc(-c2cc3cc4c(O)ccnc4n3c(N)n2)n1` [7-ISOVARIOLIN B]: the GI50 in the assay with LNCaP was determined as 5.28 µM; in the assay on SK-BR-3 it was 31.9 µM; in the assay with HeLa [5], 6.14 µM; with A549, 34.1 µM; in the assay on IGROV-1 [1] it was 27.9 µM; in the assay on PANC-1 it was 21.8 µM. Further, the GI50 turned out to be 34.1 µM with HT-29; 31.9 µM in the assay on IGROV-1 [2]; 9.24 µM with K562; 3.41 µM in the assay on SK-MEL-28; 34.1 µM in the assay with LoVo [3]; 8.86 µM in the assay with HeLa [6]. Further, the GI50 in the assay with DU-145 and with LoVo [4] was 34.1 µM throughout.

As to `Nc1nccc(-c2cc3c(-c4ccnc(N)n4)c4c(O)ccnc4n3c(NCc3ccccc3)n2)n1`, the GI50 with SK-OV-3, in the assay on LNCaP, in the assay on SK-BR-3, with A549, in the assay on IGROV-1 [1] and with PANC-1 was 21.7 µM in each case. In addition, the GI50 was determined as 21.7 µM in the assay on HT-29; 9.9 µM in the assay on IGROV-1 [2]; 21.7 µM with K562; 21.7 µM with SK-MEL-28; 21.7 µM in the assay with LoVo [3]; 21.7 µM in the assay with DU-145. Also, the GI50 in the assay on HMEC and with LoVo [4] was 21.7 µM each time.

As for `COc1ccnc2c1c(-c1ccnc(N)n1)c1cc(C(=O)NCCN(C)C)nc(NCc3ccccc3)n12`, the GI50 in the assay with SK-OV-3 worked out at 0.72 µM; in the assay with LNCaP, 2.37 µM; with SK-BR-3, 2.13 µM; in the assay with A549, 3.38 µM; with IGROV-1 [1], 2.8 µM; in the assay on PANC-1 it was 3.97 µM. Moreover, the concentration for 50% growth inhibition (GI50) with HT-29 amounted to 3.44 µM; with IGROV-1 [2], 2.05 µM; in the assay on K562, 3.36 µM; in the assay on SK-MEL-28, 4.42 µM; in the assay with LoVo [3], 3.46 µM; in the assay on DU-145 it was 2.38 µM. In addition, the GI50 was 0.46 µM in the assay on HMEC and 3.62 µM in the assay with LoVo [4].

On to `COc1ccnc2c1cc1cc(-c3ccnc(N)n3)nc(NCc3ccccc3)n12`, for which the GI50 came to 25.2 µM in the assay with SK-OV-3; 16 µM in the assay on LNCaP; 25.2 µM with SK-BR-3; 25.2 µM with A549; 15.1 µM in the assay on IGROV-1 [1]; 25.2 µM in the assay on PANC-1. Also, the GI50 in the assay with HT-29 was found to be 25.2 µM; with IGROV-1 [2] it was 25.2 µM; with K562 it was 25.2 µM; with SK-MEL-28, 25.2 µM; with LoVo [3] it was 11 µM; with DU-145, 25.2 µM. Also, the GI50 in the assay with HMEC turned out to be 15 µM; with LoVo [4], 14.4 µM.

Take `Nc1nccc(-c2cc3c(-c4ccnc(N)n4)c4c(O)ccnc4n3c(N)n2)n1`: the GI50 turned out to be 26.9 µM in the assay with LNCaP; 14.8 µM in the assay on SK-BR-3; 26.9 µM with HeLa [5]; 26.9 µM in the assay with A549; 26.9 µM in the assay on IGROV-1 [1]; 26.9 µM with PANC-1. The GI50 in the assay with HT-29, with IGROV-1 [2], with K562, with SK-MEL-28, in the assay on LoVo [3] and in the assay on HeLa [6] was 26.9 µM each time. The GI50 with DU-145 and in the assay on LoVo [4] was 26.9 µM throughout.

In general, GI50 refers to the concentration giving 50% growth inhibition.
